Only some compounds are listed: those with a hit (about 1.3% of all), similar ones and a draw of the others.
Tb hexokinase: blocks Trypanosoma brucei hexokinase 1 activity; recombinant TbHK1, G6PDH-coupled NADH A340; inhibition, % at 10 µM; actives 0.11% (n = 220,000);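 active = inhibition of 50% or more in the single-dose primary screen; inactive = inhibition below 50%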
HKDC1 inh: HKDC1 (human) hexokinase inhibition. Q2TB90. recombinant HKDC1, G6PDH/diaphorase resazurin coupled fluorescence. inhibition, % at 20 µM. actives 0.16% (n = 340,000);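 active = inhibition above about 35% when tested at 20 µM, limit read from the data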;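 also: plate controls were DMSO wells with enzyme for no effect and DMSO wells lacking enzyme for full effect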
Target sequence (Q2TB90 whole entry, looked up): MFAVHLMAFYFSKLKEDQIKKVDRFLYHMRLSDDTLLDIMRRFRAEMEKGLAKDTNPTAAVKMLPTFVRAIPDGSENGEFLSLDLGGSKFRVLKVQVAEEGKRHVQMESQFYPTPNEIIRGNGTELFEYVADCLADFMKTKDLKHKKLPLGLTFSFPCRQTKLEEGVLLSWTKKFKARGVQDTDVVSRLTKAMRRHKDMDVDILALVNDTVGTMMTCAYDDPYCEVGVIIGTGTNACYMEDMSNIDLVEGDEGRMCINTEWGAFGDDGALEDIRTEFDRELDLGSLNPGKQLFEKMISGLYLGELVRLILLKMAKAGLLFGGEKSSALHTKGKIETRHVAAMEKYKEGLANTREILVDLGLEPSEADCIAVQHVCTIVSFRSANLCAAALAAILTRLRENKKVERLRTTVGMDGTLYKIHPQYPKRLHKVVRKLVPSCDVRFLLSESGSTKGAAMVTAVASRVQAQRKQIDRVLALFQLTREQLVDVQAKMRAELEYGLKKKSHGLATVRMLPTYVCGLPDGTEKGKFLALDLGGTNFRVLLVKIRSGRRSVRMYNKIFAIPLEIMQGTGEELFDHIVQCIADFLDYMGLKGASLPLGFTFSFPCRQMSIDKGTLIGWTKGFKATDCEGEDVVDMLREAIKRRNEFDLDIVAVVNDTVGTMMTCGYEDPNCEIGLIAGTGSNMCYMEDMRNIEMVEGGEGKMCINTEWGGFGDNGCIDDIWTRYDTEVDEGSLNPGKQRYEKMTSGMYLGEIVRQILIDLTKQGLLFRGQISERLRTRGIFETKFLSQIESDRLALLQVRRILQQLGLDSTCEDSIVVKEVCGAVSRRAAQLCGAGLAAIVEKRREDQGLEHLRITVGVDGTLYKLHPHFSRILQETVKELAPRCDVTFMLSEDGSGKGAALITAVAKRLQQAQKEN
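test system = in-house recombinant HK5 (HKDC1) enzyme | amount = HKDC1 at 5 µg/mL | control set = DMSO-enzyme wells negative, buffer-substituted wells positive | compound = one dose of 20 µM, 1% DMSO | schedule = reaction time 90 min, room temperature, protected from light | technique = resorufin fluorescence at 613 nm | reagent = glucose with 1 mM ATP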
G6PDH CS: L. mesenteroides G6PDH inhibition counter-screen. Purified L. mesenteroides G6PDH, diaphorase/resazurin coupled fluorescence, 45 min. AID 1020. inhibition, % at 5 µM. actives 0.12% (n = 200,000); in the data active = inhibition above about 50%
PfG6PD inh: PfG6PD (Plasmodium falciparum) enzyme inhibition; inhibition, % at 20 µM; AID 504690; actives 0.78% (n = 350,000); PfGluPho enzyme, NADPH resazurin-diaphorase fluorescence;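 active = inhibition reaching at least a set limit at 20 µM in the primary screen, cut at about 59% in these data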;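 also: 0% = DMSO wells with substrate and 100% = DMSO wells lacking glucose-6-phosphate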
Diaphorase inh: diaphorase inhibition or chemical oxidation counter-screen. diaphorase resazurin-to-resorufin fluorescence, NADH, 16 min; bacterial (C. kluyveri) enzyme, not human. inhibition, % at 20 µM. actives 0.69% (n = 190,000);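 active = primary screen inhibition at 20 µM above a set limit, cut at about 50% in these data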;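 also: plate controls were DMSO with full reaction for no effect and wells lacking NADH for full effect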
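System: Diaphorase enzyme from Clostridium kluyveri | Amount: Enzyme working solution with 0.14 U/mL diaphorase | Benchmarks: No-NADH positive control and DMSO neutral control | Signal: Fluorescence of resorufin formed from resazurin, Ex 544/Em 590 nm | Schedule: 16-min room-temperature incubation before reading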
HKDC1 act conf: confirmation of human HKDC1 activators; shares compounds with HKDC1 inh; AID 504708; inhibition, % at 20 µM; recombinant HKDC1, G6PDH/diaphorase resazurin fluorescence; hits give low values; actives 14% (n = 740);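 active = inhibition at or below a set negative limit, negative inhibition meaning the enzyme was activated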
* hit, by the source's call; · = not tested or not shown.

SMILES	Tb hexokinase	HKDC1 inh	G6PDH CS	PfG6PD inh	Diaphorase inh	HKDC1 act conf
O=C1C(=Cc2ccc(Br)o2)C(=O)c2ccccc21	11	36*	-16	-4	64*	36
CC(NC(=O)c1cc2c(cc1Cl)N1CCCCCC1=NS2(=O)=O)c1ccc(S(N)(=O)=O)cc1 (centres undefined)	·	-3	·	-4	·	·
O=C(CN(Cc1ccccc1Cl)C(=O)c1csnn1)NCCc1ccccc1	·	-5	·	0	·	·
O=C(O)c1cc(O)c2c(c1)C(=O)c1cccc(O)c1C2=O	11	40*	38	-30	32	-2
O=C(CCC(=O)N1CCN(c2ccc(O)cc2)CC1)c1ccc(Br)cc1	-2	·	·	·	·	·
C=CCNC(=S)N/N=C(\C)c1ccccn1	-4	-44	10	37	-12	-6
O=C1/C(=C\c2ccc(-c3ccccc3[N+](=O)[O-])o2)C(c2ccccc2)=NN1c1ccccc1	-6	42*	-4	16	19	3
CC1CN(c2nc(Nc3ccccc3F)nc(N)c2[N+](=O)[O-])CC(C)O1 (centres undefined)	·	3	·	-7	·	·
CC(=NNC(=S)N1CC2CCC(CC2)C1)c1ccncn1	·	-54	·	25	·	-61*
COc1ccc(NC(=S)Nc2ccc(OCc3ccccc3)cc2)c(OC)c1	0	0	-2	2	11	·
CC12CCC(=O)N1C(C(=O)Nc1nc3ccc(F)cc3s1)CS2 (centres undefined)	·	-4	·	0	·	·
C=CC(=O)N1C/C(=C/c2ccccc2)C(=O)/C(=C\c2ccccc2)C1	·	38*	·	33	·	2
O=C(O)c1[nH]c2ccccc2c1C(c1cc(Cl)cc([N+](=O)[O-])c1O)c1c(C(=O)O)[nH]c2ccccc12	·	38*	·	-38	·	32
O=C1CCC[C@@H]2[C@H](Cc3ccccc3)[C@@H](O)C[C@@H]3CCN1[C@@H]32	·	-7	·	-7	·	·
CCCCNCCOCCOc1ccccc1-c1ccccc1	9	-59	9	6	10	-7
COc1ccccc1N(C)S(=O)(=O)c1ccc(Cl)c(C(=O)NCC2(N(C)C)CCCCC2)c1	·	42*	·	-6	·	-28
Cc1ccc(-c2nc(NC(=O)CSc3cc(C)c4ccccc4n3)ns2)cc1	4	57*	4	1	66*	-2
COC(=O)c1cc(Nc2cc(C)c3c(O)cccc3n2)cc(C(=O)OC)c1	3	2	·	2	·	·
COc1ccc(NC(=O)Nc2nnc(-c3ccncc3)s2)cc1	-13	-6	0	-5	9	·
NC(=NCc1ccc2c(c1)OCO2)NC(=O)c1ccccc1	1	29	5	32	10	17
CS(=O)(=O)c1cccc(C(=O)Nc2cccc(S(=O)(=O)N3CCCC3)c2)c1	·	-6	·	14	·	·
CCC(=O)OC1(C)C(=O)C2=COC(c3ccc(OC)cc3)=CC2=C(Br)C1=O (centres undefined)	-33	45*	·	26	·	30
CCc1nn2c(=O)cc(COc3ccc(/C=C4\C(=N)N5N=C(CC(C)C)SC5=NC4=O)cc3)nc2s1	-31	22	·	-23	·	·
CC(=O)c1cc2c(cc1NC(=O)CSc1nc3ccc(C)cc3[nH]1)OCO2	-5	11	-27	10	11	·
NC(=O)CC(c1ccccc1)c1ccc2c(c1)OCO2 (centres undefined)	·	2	·	-3	·	·
SMILES	Tb hexokinase	HKDC1 inh	G6PDH CS	PfG6PD inh	Diaphorase inh	HKDC1 act conf
CCC1C/C(=C\c2cccnc2)C(=O)/C(=C/c2cccnc2)C1 (centres undefined)	-20	35*	15	15	16	33
CC1=NOC(=O)/C1=C/c1ccc(-c2ccc(Cl)cc2)o1	11	·	0	·	16	·
COc1ccc(NC(=O)Cc2c[nH]c3ccccc23)cc1S(=O)(=O)N1CCCCC1	4	49*	2	16	20	-35*
CCCSC1=C(C#N)C(c2cc(OC)ccc2OC)CC(=O)N1 (centres undefined)	-3	4	7	1	13	·
O=C(O)c1cccc(S(=O)(=O)Nc2ccc([N+](=O)[O-])cc2O)c1	0	0	·	-25	·	·
COc1ccc(CCN=C(N)NS(=O)(=O)c2cc(F)ccc2OC)cc1	·	-3	·	3	·	·
CCOC(=O)c1cnc2ccc(C(=O)OC)cc2c1NCCCN1CCOCC1	·	9	·	27	·	·
NC(=S)N/N=C\c1ccccc1OCc1ccccc1	-17	-6	-2	16	22	·
O=C(COc1ccccc1)NCC(=O)N1CCCCCC1	·	-3	·	4	·	·
O=[N+]([O-])c1ccc(Sc2nc3ccccc3o2)c([N+](=O)[O-])c1	1	35*	7	19	-5	30
CCOCCCNCc1ccc(OC)c(OC)c1	-1	2	5	-2	-3	·
Nc1c(N2CCOCC2)cc(Cl)c2nonc12	7	15	49	31	43	·
COc1cc(SC#N)ccc1N=Cc1c(C)[nH]n(-c2ccc(Cl)cc2)c1=O	-38	-41	3	14	4	-38*
O=C(ON=C1CCN(c2ccc([N+](=O)[O-])cc2)CC1)c1ccccc1	-1	-10	-1	12	14	·
O=NNc1nc2ccccc2n1Cc1ccccc1	·	-40	·	37	·	-44*
CC1=NOC(=O)/C1=C\c1ccc(-c2ccc(Br)cc2)o1	16	42*	2	48	7	12
CCC1=NN2C(=N)/C(=C\c3ccc(OCc4cc(=O)n5nc(CC)sc5n4)c(OC)c3)C(=O)N=C2S1	-9	34	0	-3	54*	23
COc1ccc(S(=O)(=O)N2CCN(C(=O)c3cc4c(s3)CCC4)CC2)cc1	·	34	·	18	·	-23
O=C(NCc1ccc2c(c1)CCO2)Nc1cccc(C(F)(F)F)c1	5	-1	·	1	·	·
COC(=O)/C=C1\NCCSC1=O	7	2	-6	-17	15	·
O=C(CSc1nc2ccccc2nc1N1CCOCC1)Nc1ccccc1F	·	-3	·	-8	·	·
O=C1c2ccccc2-c2onc3ccc(Oc4ccccc4)c1c23	-4	34	28	38	25	28
FC(F)Oc1ccccc1NC(=S)NCCc1ccccc1	·	1	·	9	·	·
CCN(CC)S(=O)(=O)c1ccc2oc(Nc3ccc(OC)cc3)nc2c1	·	2	·	16	·	·
COc1ccc(NC(=O)CSc2ccc(-c3ccco3)nn2)cc1OC	·	43*	·	44	·	44
[S-]c1nnc(-c2ccc(Br)cc2)n1-c1ccccc1.[Zn+2]	·	49*	·	16	·	26
Cc1ccccc1Nc1nc(N)nc(CSc2nnnn2-c2ccccc2)n1	-12	-3	0	23	5	·
Cc1[nH]c2ccccc2c1CCO	4	9	6	-10	12	·
CCOC(=O)C1=C(Cc2ccc(Cl)cc2)C(=O)c2ccccc2C1=O	-4	60*	55*	94*	37	39

High-throughput results (PubChem BioAssay)
